From paper PMC9989852 (Food and chemical toxicology : an international journal …, 2022)
Where “and” joins values, the source holds several entries; their conditions need not be identical. Equal values may be shown once.

Key:
[1] = PFAS concentration in pooled urine; assay type: in vivo, B6C3F1 mice; settings: 5%, dermal, 28 days; 5 pooled samples
Procedure, shortened: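 Urine was caught in a weigh boat as it was excreted during CO2 euthanasia, about 24 h after the final daily ear dose (25 μl/ear, acetone vehicle; female B6C3F1 mice). The 5 mice per group were pooled, with variable volume. Samples underwent solid-phase extraction and LC/MS/MS, as linear isomer for short-chain analytes and linear plus branched for the comparator. Each group gave a single value without statistics.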

B6C3F1 mice [2] = experiment: Serum chemistries after 28-day dermal exposure; assay type: in vivo; settings: 28 days
Procedure, shortened: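 Female B6C3F1 mice received daily dorsal ear application (25 μl/ear, acetone vehicle). About 24 h after the last dose, blood was taken by cardiac puncture. Serum was separated by centrifugation and stored at −20 °C. ALKP, BUN, glucose and cholesterol were read on a Catalyst DX analyzer. Data are mean ± SE of 4–5 mice, ANOVA with Dunnett's; ALKP was also tested by linear regression (p < 0.05).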

ear pinna = experiment: Skin; assay type: in vivo, B6C3F1 mice; settings: dermal, 28 days
Procedure, shortened: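 Female B6C3F1 mice (5/group) received 25 μl/ear daily to the dorsal ears in acetone. About 24 h after the last dose, tissues went into RPMI: both auricular dLNs, half spleen and one ear pinna. Single-cell suspensions were acquired on an LSR II, with populations gated per supplemental strategy and FMO gating controls. Results are mean ± SE, n=5, by one-way ANOVA.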

B6C3F1 mice [3] = experiment: Organ weights and body weight after 28-day dermal exposure; assay type: in vivo; settings: 28 days; for body weight or overt signs of toxicity: 1.25–5%; for Liver weight (% body weight), increase vs vehicle-treated mice: 5%
liver = experiment: Liver histopathology after 28-day dermal exposure; assay type: in vivo, B6C3F1 mice; settings: 28 days, mice affected of 5
Procedure, shortened: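 Female B6C3F1 mice (5/group) received 25 μl/ear on the dorsal ear surfaces daily, with acetone as vehicle. Tissues were formalin-fixed about 24 h after the last dose: liver remainder, half spleen, right kidney and half ear pinna. Sections were paraffin-embedded, cut at 5 μm and stained with H&E. A veterinary pathologist read them per STP guideline and graded 1 (minimal) to 5 (severe) by extent.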

## O=C(O)C(F)(F)C(F)(F)C(F)(F)C(F)(F)C(F)(F)F [PFHxA, perfluorohexanoic acid]
[1]
  urine PFAS concentration: 1700 µg/mL
B6C3F1 mice [2]; 5%
  serum glucose, increase compared to vehicle control: 27%
Ear pinna; 1.25%
  Ear CD4^+ cell number: 2.40 ± 0.36 × 10^3
  Ear CD4^+ frequency: 3.34 ± 0.09%
  Ear CD8^+ cell number: 3.38 ± 2.57 × 10^2
  Ear CD8^+ frequency: 0.48 ± 0.37%
  Ear CD45^+ cell number: 7.21 ± 1.13 × 10^4
  Ear CD45^+ frequency: 8.51 ± 0.85%
  Ear CD lib- F4/80+ DCs cell number: 5.74 ± 0.72 × 10^2
  Ear CDllb + F4/80+ DCs cell number: 22.30 ± 3.03 × 10^2
  Ear CDllb- F4/80+ DCs frequency: 0.87 ± 0.14%
  Ear CDllb- F4/80-DCs cell number: 1.47 ± 0.24 × 10^3
  Ear CDllb- F4/80-DCs frequency: 2.05 ± 0.05 %
  Ear Dendritic Cells cell number: 4.99 ± 0.68 × 10^3
  Ear Dendritic Cells frequency: 7.09 ± 0.33%
  Ear Eosinophils cell number: 2.77 ± 0.56 × 10^3
  Ear Eosinophils frequency: 3.82 ± 0.34%
  Ear NK cell number: 4.76 ± 0.96 × 10^2
  Ear NK frequency: 0.66 ± 0.07%
  Ear Neutrophils cell number: 1.18 ± 0.22 × 10^2
  Ear Neutrophils frequency: 0.17 ± 0.02%
  Ear Total Cellularity: 0.83 ± 0.09 × 10^6
Ear pinna; 2.5%
  Ear CD4^+ cell number: 5.01 ± 0.60 × 10^3
  Ear CD4^+ frequency: 5.05 ± 0.25 %
  Ear CD8^+ cell number: 1.91 ± 0.23 × 10^2
  Ear CD8^+ frequency: 0.19 ± 0.02%
  Ear CD45^+ cell number: 9.82 ± 0.79 × 10^4
  Ear CD45^+ frequency: 10.91 ± 1.00 %
  Ear CD lib- F4/80+ DCs cell number: 6.58 ± 0.67 × 10^2
  Ear CDllb + F4/80+ DCs cell number: 35.80 ± 2.66 × 10^2
  Ear CDllb- F4/80+ DCs frequency: 0.67 ± 0.05%
  Ear CDllb- F4/80-DCs cell number: 2.82 ± 0.24 × 10^3
  Ear CDllb- F4/80-DCs frequency: 2.89 ± 0.19%
  Ear Dendritic Cells cell number: 9.09 ± 0.72 × 10^3
  Ear Dendritic Cells frequency: 9.30 ± 0.47%
  Ear Eosinophils frequency: 7.59 ± 0.65 %
  Ear NK cell number: 6.45 ± 0.60 × 10^2
  Ear NK frequency: 0.66 ± 0.04%
  Ear Neutrophils cell number: 4.94 ± 1.24 × 10^2
  Ear Neutrophils frequency: 0.51 ± 0.13%
  Ear Total Cellularity: 0.91 ± 0.05 × 10^6
Ear pinna; 5%
  Ear CD4^+ cell number: 6.11 ± 1.17 × 10^3
  Ear CD4^+ frequency: 5.29 ± 0.32 %
  Ear CD8^+ cell number: 2.15 ± 0.46 × 10^2
  Ear CD8^+ frequency: 0.20 ± 0.04%
  Ear CD45^+ cell number: 11.50 ± 2.03 × 10^4
  Ear CD45^+ frequency: 11.22 ± 1.00 %
  Ear CD lib- F4/80+ DCs cell number: 4.22 ± 0.49 × 10^2
  Ear CDllb + F4/80+ DCs cell number: 48.30 ± 7.74 × 10^2
  Ear CDllb- F4/80+ DCs frequency: 0.39 ± 0.03 %
  Ear CDllb- F4/80-DCs cell number: 2.90 ± 0.54 × 10^3
  Ear CDllb- F4/80-DCs frequency: 2.51 ± 0.14%
  Ear Dendritic Cells cell number: 10.10 ± 1.77 × 10^3
  Ear Dendritic Cells frequency: 8.88 ± 0.39%
  Ear Eosinophils cell number: 9.87 ± 1.78 × 10^3
  Ear Eosinophils frequency: 8.60 ± 0.38 %
  Ear NK cell number: 9.94 ± 2.21 × 10^2
  Ear NK frequency: 0.85 ± 0.09 %
  Ear Neutrophils frequency: 1.13 ± 0.23 %
  Ear Total Cellularity: 0.99 ± 0.11 × 10^6
B6C3F1 mice [3]
  body weight or overt signs of toxicity: no changes
  Liver weight (% body weight), increase vs vehicle-treated mice: 9%
liver; 1.25%
  Liver: Hypertrophy, centrilobular, hepatocyte, Mild (incidence): 0
  Liver: Hypertrophy, centrilobular, hepatocyte, Minimal (incidence): 2/5 and 2
liver; 2.5%
  Liver: Hypertrophy, centrilobular, hepatocyte, Mild (incidence): 0
  Liver: Hypertrophy, centrilobular, hepatocyte, Minimal (incidence): 5/5 and 5
liver; 5%
  Liver: Hypertrophy, centrilobular, hepatocyte, Mild (incidence): 0
  Liver: Hypertrophy, centrilobular, hepatocyte, Minimal (incidence): 5/5 and 5

## O=C(O)C(F)(F)C(F)(F)C(F)(F)C(F)(F)F [PFPeA, perfluoropentanoic acid]
[1]
  urine PFAS concentration: 5600 µg/mL
B6C3F1 mice [2]; 1.25%
  serum cholesterol: decrease
B6C3F1 mice [2]; 2.5%
  serum urea nitrogen (BUN), decrease: 20%
B6C3F1 mice [2]; 5%
  serum glucose, increase compared to vehicle control: 30%
  serum urea nitrogen (BUN), decrease: 22%
B6C3F1 mice [2]; any concentration, data not shown
  serum alanine aminotransferase (ALT): No change
Ear pinna; 1.25%
  Ear CD4^+ cell number: 2.55 ± 0.41 × 10^3
  Ear CD4^+ frequency: 2.93 ± 0.23 %
  Ear CD8^+ cell number: 1.38 ± 0.17 × 10^2
  Ear CD8^+ frequency: 0.16 ± 0.02%
  Ear CD45^+ cell number: 8.61 ± 1.11 × 10^4
  Ear CD45^+ frequency: 8.16 ± 0.67%
  Ear CD lib- F4/80+ DCs cell number: 17.60 ± 3.16 × 10^2
  Ear CDllb + F4/80+ DCs cell number: 26.50 ± 4.08 × 10^2
  Ear CDllb- F4/80+ DCs frequency: 2.10 ± 0.37%
  Ear CDllb- F4/80-DCs cell number: 2.15 ± 0.38 × 10^3
  Ear Dendritic Cells cell number: 6.78 ± 0.97 × 10^3
  Ear Dendritic Cells frequency: 7.83 ± 0.37%
  Ear Eosinophils cell number: 2.72 ± 0.51 × 10^3
  Ear Eosinophils frequency: 3.13 ± 0.31%
  Ear NK cell number: 5.64 ± 0.85 × 10^2
  Ear NK frequency: 0.66 ± 0.06%
  Ear Neutrophils cell number: 2.28 ± 0.53 × 10^2
  Ear Neutrophils frequency: 0.27 ± 0.06%
  Ear Total Cellularity: 1.05 ± 0.10 × 10^6
Ear pinna; 2.5%
  Ear CD4^+ cell number: 4.65 ± 0.67 × 10^3
  Ear CD45^+ cell number: 10.30 ± 1.26 × 10^4
  Ear CD45^+ frequency: 11.46 ± 1.03 %
  Ear CD lib- F4/80+ DCs cell number: 17.80 ± 3.48 × 10^2
  Ear CDllb + F4/80+ DCs frequency: 4.22 ± 0.51 %
  Ear CDllb- F4/80+ DCs frequency: 1.73 ± 0.22%
  Ear CDllb- F4/80-DCs cell number: 2.79 ± 0.54 × 10^3
  Ear Dendritic Cells cell number: 9.44 ± 2.00 × 10^3
  Ear NK cell number: 5.86 ± 0.63 × 10^2
  Ear NK frequency: 0.57 ± 0.01%
  Ear Neutrophils cell number: 3.16 ± 0.37 × 10^2
  Ear Neutrophils frequency: 0.32 ± 0.05%
  Ear Total Cellularity: 0.88 ± 0.04 × 10^6
Ear pinna; 5%
  Ear CD4^+ cell number: 10.80 ± 1.17 × 10^3
  Ear CD4^+ frequency: 5.64 ± 0.27 %
  Ear CD8^+ cell number: 8.33 ± 1.57 × 10^2
  Ear CD8^+ frequency: 0.42 ± 0.04 %
  Ear CD45^+ cell number: 19.40 ± 2.55 × 10^4
  Ear CD45^+ frequency: 13.60 ± 0.97 %
  Ear CD lib- F4/80+ DCs cell number: 45.60 ± 8.63 × 10^2
  Ear CDllb + F4/80+ DCs cell number: 86.70 ± 10.20 × 10^2
  Ear CDllb + F4/80+ DCs frequency: 4.51 ± 0.18 %
  Ear CDllb- F4/80+ DCs frequency: 2.36 ± 0.35%
  Ear CDllb- F4/80-DCs cell number: 6.19 ± 0.94 × 10^3
  Ear CDllb- F4/80-DCs frequency: 3.16 ± 0.10 %
  Ear Dendritic Cells cell number: 20.20 ± 2.65 × 10^3
  Ear Dendritic Cells frequency: 10.42 ± 0.36 %
  Ear Eosinophils cell number: 13.50 ± 2.05 × 10^3
  Ear Eosinophils frequency: 7.35 ± 1.24 %
  Ear NK cell number: 16.10 ± 4.27 × 10^2
  Ear NK frequency: 0.80 ± 0.12%
  Ear Neutrophils cell number: 21.60 ± 8.98 × 10^2
  Ear Neutrophils frequency: 0.97 ± 0.31 %
  Ear Total Cellularity: 1.41 ± 0.11 × 10^6
B6C3F1 mice [3]
  body weight or overt signs of toxicity: no changes
  Liver weight (% body weight), increase vs vehicle-treated mice: 12%
liver; 1.25%
  Liver: Hypertrophy, centrilobular, hepatocyte, Mild (incidence): 0
  Liver: Hypertrophy, centrilobular, hepatocyte, Minimal (incidence): 5/ 5 and 5
liver; 2.5%
  Liver: Hypertrophy, centrilobular, hepatocyte, Mild (incidence): 5/5 and 5
  Liver: Hypertrophy, centrilobular, hepatocyte, Minimal (incidence): 0
liver; 5%
  Liver: Hypertrophy, centrilobular, hepatocyte, Mild (incidence): 5/5 and 5
  Liver: Hypertrophy, centrilobular, hepatocyte, Minimal (incidence): 0
